Runt-CBFb FRET – Runt domain-CBFb interaction inhibition | Cerulean-Runt/Venus-CBFb FRET ratio 530/480, 1 h | AID 1496 | 0.46% of 220,000 active | inhibition, % at 20 µM;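 active means inhibition over about 50% at 20 µM in the single-dose screen, limit read from the data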;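 further: 0% = DMSO wells and 100% = excess unlabeled CBFb competitor control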
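Measured by: fluorescence energy transfer, 422 nm excitation, 530/480 nm emission; test system: Cerulean-tagged RUNX1 Runt domain (FRET donor) fusion protein; buffer or medium: Tris pH 7.5 buffer with BSA; compound: one dose, 20 µM compound, 1% DMSO; times: two 1 h room-temperature incubations shielded from light; benchmarks: unlabeled CBFb 5 µM, positive control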
RanGTP-Imp inh – inhibitors of RanGTP-importin-beta interaction, primary screen, biochemical, FRET, CFP-Ran, YFP-importin-beta, homogeneous; cell-free CFP-Ran/YFP-importin-beta FRET ratio; inhibition, % (no concentration beside the values); 1.1% of 300,000 active; AID 2216;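 active means more than half of the replicate wells show a fall in the fluorescence ratio signal beyond about 16%, limit read from the data, passing the limit was not always enough; inconclusive means exactly half of the replicate wells pass the set limit; inactive means fewer than half of replicates pass the limit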;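 further: 0% = DMSO wells and 100% = Ran loaded with GDP instead of GTP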
Runt-SMMHC FRET – Runt domain-CBFb-SMMHC interaction inhibition; Cerulean-Runt/Venus-CBFb-SMMHC FRET ratio 530/480, 1 h; inhibition, % at 20 µM; 0.74% of 220,000 active;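 active means mean inhibition across duplicate retests at 20 µM reaching about 50%, limit read from the data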;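 further: 0% = DMSO wells and 100% = wells with excess untagged CBFb-SMMHC; inhibitors lower the FRET ratio by blocking Runt binding to CBFb-SMMHC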
Hck Nef HTS – human Hck-Nef kinase inhibition; P08631; Recombinant Hck-YEEI plus Nef, Z-Lyte FRET kinase assay; inhibition, % at 20 µM; 0.68% of 220,000 active;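 active means Hck-Nef kinase inhibition above about 50%, limit read from the data; inactive means inhibition below that limit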;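 further: 0% = DMSO with Hck plus Nef and 100% = Hck alone without Nef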
Target sequence (P08631 whole entry, looked up): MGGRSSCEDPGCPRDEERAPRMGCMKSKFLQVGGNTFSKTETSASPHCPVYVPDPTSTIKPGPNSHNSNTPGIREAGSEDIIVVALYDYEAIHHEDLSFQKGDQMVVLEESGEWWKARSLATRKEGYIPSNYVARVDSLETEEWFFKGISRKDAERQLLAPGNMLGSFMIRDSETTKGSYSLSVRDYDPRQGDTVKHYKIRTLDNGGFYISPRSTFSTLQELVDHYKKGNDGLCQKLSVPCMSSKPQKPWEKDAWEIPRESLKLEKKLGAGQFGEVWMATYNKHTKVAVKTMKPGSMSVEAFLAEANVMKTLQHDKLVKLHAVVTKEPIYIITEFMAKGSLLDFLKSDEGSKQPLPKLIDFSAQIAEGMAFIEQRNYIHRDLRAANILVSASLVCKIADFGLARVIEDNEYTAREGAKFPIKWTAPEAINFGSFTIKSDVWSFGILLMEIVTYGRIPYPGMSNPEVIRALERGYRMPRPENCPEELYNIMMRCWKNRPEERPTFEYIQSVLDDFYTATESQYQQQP
* = called active by the depositor. Shown are actives, neighbours in structure and some others; about 1.9% of the full set was active somewhere.

`CCCCn1c(O)c(/C=C/C=Nc2ccccc2)c(=O)[nH]c1=O` gave Runt-CBFb FRET 47, RanGTP-Imp inh 41*, Runt-SMMHC FRET 64* and Hck Nef HTS 4.
CCCn1c(C)cc(C=O)c1C was read as Runt-CBFb FRET -1, RanGTP-Imp inh -4, Runt-SMMHC FRET 0 and Hck Nef HTS 17.
CCn1c(O)c(C(c2ccccn2)c2c(O)n(CC)c(=S)[nH]c2=O)c(=O)[nH]c1=S was read as Runt-CBFb FRET 14, RanGTP-Imp inh -2, Runt-SMMHC FRET 18 and Hck Nef HTS -3.
Screening Cn1c(O)c(/C=C/C=Nc2ccccc2)c(=O)n(C)c1=O returned Runt-CBFb FRET 35, RanGTP-Imp inh 33*, Runt-SMMHC FRET 69* and Hck Nef HTS 2.
For O=C1NC(=O)N(CCc2ccc(F)cc2)C(=O)/C1=C\C=C\c1ccccc1 the results were Runt-CBFb FRET 5, Runt-SMMHC FRET 4 and Hck Nef HTS 27.
Screening CC(C)OC(=O)c1c(N)n(Cc2ccco2)c2nc3ccccc3nc12 returned RanGTP-Imp inh inconclusive and Hck Nef HTS 34.
O=C1NC(=O)N(c2ccccc2)C(=O)/C1=C/C=C/c1ccco1 was read as Runt-CBFb FRET 3, RanGTP-Imp inh 0, Runt-SMMHC FRET -30 and Hck Nef HTS 29.
Screening C[C@]12C=CC(=O)C=C1CC[C@@H]1C2CC[C@]2(C)OC(=O)CCC12 (some centres not stated) returned RanGTP-Imp inh -3.
Screening COc1ccc(/C=C2/C(=O)NC(=O)N(Cc3ccco3)C2=O)cc1 returned Runt-CBFb FRET 38, RanGTP-Imp inh 1, Runt-SMMHC FRET 26 and Hck Nef HTS 57*.
For N#Cc1c(N2CCNCC2)nc(-c2ccco2)c2c1CCCC2 the results were Runt-CBFb FRET 0, RanGTP-Imp inh 3, Runt-SMMHC FRET 1 and Hck Nef HTS 67*.
For Clc1cccc(CNCCc2c[nH]c3ccccc23)c1 the results were RanGTP-Imp inh 2.
For COc1ccc(CN2C(=O)NC(=O)/C(=C/c3ccc([N+](=O)[O-])o3)C2=O)cc1 the results were Runt-SMMHC FRET -9 and Hck Nef HTS 142*.
COc1cc(O)c(C(=O)O)c(-c2cc(O)c(O)cc2C)c1 was read as Runt-CBFb FRET 19, RanGTP-Imp inh 1, Runt-SMMHC FRET 58* and Hck Nef HTS -43.
Nc1c(C(=O)OCC2CCCO2)c2nc3ccccc3nc2n1Cc1cccs1 (configuration not stated) was read as Runt-CBFb FRET 28, RanGTP-Imp inh inconclusive, Runt-SMMHC FRET 85* and Hck Nef HTS 30.
For C=CCN1C(=O)/C(=C/c2ccc(N3CCOCC3)o2)C(=O)NC1=S the results were Runt-CBFb FRET -3, RanGTP-Imp inh -23, Runt-SMMHC FRET -51 and Hck Nef HTS 3.
`O=C(/C=C/c1c[nH]c2ccccc12)c1c(O)n(CCc2ccccc2)c(=O)[nH]c1=O` gave Runt-CBFb FRET -56, RanGTP-Imp inh 31*, Runt-SMMHC FRET -90 and Hck Nef HTS -17.
`Nc1c(C(=O)NC2CCCC2)c2nc3ccccc3nc2n1CC1CCCO1` (configuration not stated) gave Runt-CBFb FRET 22, RanGTP-Imp inh 97*, Runt-SMMHC FRET 82* and Hck Nef HTS 45.
For Cc1ccc2cc(C=C(C#N)C#N)c(Cl)nc2c1 the results were Runt-CBFb FRET -4, RanGTP-Imp inh 51*, Runt-SMMHC FRET -18 and Hck Nef HTS 8.
Screening CCCNC(=O)c1c(N)n(CC2CCCO2)c2nc3ccccc3nc12 (configuration not stated) returned Runt-CBFb FRET 4, RanGTP-Imp inh -3, Runt-SMMHC FRET 78* and Hck Nef HTS 57*.
Nc1c(C(=O)NCC2CCCO2)c2nc3ccccc3nc2n1Cc1ccco1 (configuration not stated) was read as Runt-CBFb FRET 36, RanGTP-Imp inh 64*, Runt-SMMHC FRET 81* and Hck Nef HTS 60*.
`CCCCC(=O)N/N=C/c1c(O)n(CCc2ccccc2)c(=O)[nH]c1=O` gave Runt-CBFb FRET 1, RanGTP-Imp inh 2, Runt-SMMHC FRET 0 and Hck Nef HTS 32.
`CC(C)CCn1c(N)c(C(=O)NCc2cccs2)c2nc3ccccc3nc21` gave Runt-CBFb FRET 2, RanGTP-Imp inh 50*, Runt-SMMHC FRET 20 and Hck Nef HTS 4.
CC(C)OCCCNC(=O)c1c(N)n(Cc2cccs2)c2nc3ccccc3nc12 was read as Runt-CBFb FRET 16, RanGTP-Imp inh 80*, Runt-SMMHC FRET 81* and Hck Nef HTS 44.

Screening results as filed in PubChem BioAssay.
